Reference: ChEMBL document CHEMBL1132728, “Inhibition of Escherichia coli glucosamine synthetase by novel electrophilic analogues of glutamine--comparison with 6-diazo-5-oxo-norleucine” (Bioorg Med Chem Lett, 2000)

Key:
[1] = Second order rate constant ([…]) was determined
In short: (§1)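 E. coli glucosamine synthetase was preincubated 15 min at 37 °C in 100 mM potassium phosphate, pH 7.5, with 10 mM fructose-6-phosphate and 50 mM KCl, then inhibitor was added. Timed aliquots were diluted 40-fold into the same buffer with 6 mM L-glutamine, and residual activity was read by colorimetric glutamate assay. The ln(residual activity)-versus-time plot gave t1/2, and kobs = ln2/t1/2. kobs versus [I] was fitted by Kitz–Wilson to give k+2 and Ki.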

[2] = Steady-state inactivation rate constant for inactivation of Escherichia coli glucosamine synthetase was determined; in short: as §1
Escherichia coli [3] = experiment: Limiting rate constant for inactivation of Escherichia coli glucosamine synthetase was determined; in short: as §1
[4] = Second order rate constant ([…]) with Escherichia coli glucosamine synthetase; in short: as §1
[5] = Steady-state inactivation rate constant for inactivation of Escherichia coli glucosamine synthetase was determined; No inhibition at 200 uM
Escherichia coli [6] = experiment: Limiting rate constant for inactivation of Escherichia coli glucosamine synthetase was determined; No inhibition at 200 uM
[7] = Second order rate constant ([…]) was determined; No inhibition at 200 uM

SMILES: N[C@@H](CCC(=O)CCl)C(=O)O
- K+2/Ki [1]: 50 M⁻¹ s⁻¹
- Ki [2]: 62500 nM
- K+2 (Escherichia coli [3]): 0.19 min⁻¹

SMILES: [N-]=[N+]=CC(=O)CC[C@H](N)C(=O)O [6-DIAZO-5-OXO-L-NORLEUCINE]
- K+2/Ki [4]: 1170 M⁻¹ s⁻¹
- Ki [2]: 9500 nM
- K+2 (Escherichia coli [3]): 0.7 min⁻¹

SMILES: N[C@@H](CCC(=O)CBr)C(=O)O
- K+2/Ki [1]: 2500 M⁻¹ s⁻¹
- Ki [2]: 2700 nM
- K+2 (Escherichia coli [3]): 0.4 min⁻¹

SMILES: N#CCC[C@H](N)C(=O)O
- Ki [5]: No inhibition
- K+2 (Escherichia coli [6]): No inhibition
- K+2/Ki [7]: No inhibition

SMILES: CC(=[N+]=[N-])C(=O)CC[C@H](N)C(=O)O
- K+2/Ki [1]: 333 M⁻¹ s⁻¹
- Ki [2]: 1100 nM
- K+2 (Escherichia coli [3]): 0.02 min⁻¹

SMILES: C[S+](C)CC(=O)CC[C@H](N)C(=O)O
- K+2/Ki [1]: 5330 M⁻¹ s⁻¹
- Ki [2]: 370 nM
- K+2 (Escherichia coli [3]): 0.12 min⁻¹
